Measured values: ChEMBL document CHEMBL2062400, “RCAI-84, 91, and 105-108, ureido and thioureido analogs of KRN7000: their synthesis and bioactivity for mouse lymphocytes to produce Th1-biased cytokines” (Bioorg Med Chem, 2012)
Activity calls are given as the source filed them. The calls are words filed in the database; no cut-off is given here.

Experiments:
Mus musculus [1] = experiment: Immunostimulatory activity in C57BL/6J mouse assessed as increase in IFNgamma level at 2 ug, iv upto 24 hrs by ELISA; type: functional, organism-based
Summary of the method: (§1)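 Mice were 8-week C57BL/6J kept under SPF conditions. Glycolipid was dissolved in DMSO (1.0 mg/mL, 80 °C, 30 min), diluted to 200 µg/mL in PBS with 0.5% Tween20, then to 10 µg/mL in PBS. A 200 µL dose (2 µg/mouse) was given iv. Retro-orbital plasma was taken at 3–60 h. IFN-γ was read by ELISA and IL-4 by CBA. Data are mean ± SD of 3 mice, repeated 3 times.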

Mus musculus [2] = experiment: Immunostimulatory activity in C57BL/6J mouse assessed as increase in IL4 level at 2 ug, iv by cytometric bead array method; type: functional, organism-based; summary of the method: as §1
Mus musculus [3] = experiment: Immunostimulatory activity in C57BL/6J mouse assessed as increase in IL12p70 level at 2 ug, iv from 3 to 12 hrs by cytometric bead array method relative to KRN7000; type: functional, organism-based
Summary of the method: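 Eight-week SPF C57BL/6J mice received 2 µg glycolipid iv (200 µL of 10 µg/mL in PBS, from a DMSO stock diluted in PBS/0.5% Tween20). Plasma was collected from the retro-orbital plexus with heparinized capillaries at 3, 6, 12, 24, 36, 48 and 60 h. IL-12p70 was quantified by cytometric bead array.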

Mus musculus [4] = experiment: Immunostimulatory activity in C57BL/6J mouse assessed as IL4 level at 5 ug, ip at 2 hrs by sandwich ELISA relative to KRN7000; type: functional
Mus musculus [5] = experiment: Immunostimulatory activity in C57BL/6J mouse assessed as IFNgamma level at 5 ug, ip at 16 hrs by sandwich ELISA relative to KRN7000; type: functional
Mus musculus [6] = experiment: Immunostimulatory activity in C57BL/6J mouse assessed as IFNgamma level at 2 ug, iv upto 24 hrs by ELISA relative to KRN7000; type: functional
Mus musculus [7] = experiment: Immunostimulatory activity in C57BL/6J mouse assessed as IL4 level at 2 ug, iv by cytometric bead array method relative to KRN7000; type: functional

| Compound | Activity (Mus musculus [1]) | Activity (Mus musculus [2]) | also measured |
| --- | --- | --- | --- |
| CCCCCCCCCCCCCC[C@@H](O)[C@@H](O)[C@H](CO[C@H]1O[C@H](CO)[C@H](O)[C@H](O)[C@H]1O)NC(=O)NCCCCCCCC | Active | Active |  |
| CCCCCCCCCCCCCCCCCCCCCCCCCC(=O)N[C@@H](CO[C@H]1C[C@H](COC)[C@H](O)[C@H](O)[C@H]1O)[C@H](O)[C@H](O)CCCCCCCCCCCCCC | Active |  |  |
| CCCCCCCCCCCCCCCCNC(=S)N[C@@H](CO[C@H]1O[C@H](CO)[C@H](O)[C@H](O)[C@H]1O)[C@H](O)[C@H](O)CCCCCCCCCCCCCC | inactive | inactive |  |
| CCCCCCCCCCCCCCCCCCCCCCCCNC(=O)N[C@@H](CO[C@H]1O[C@H](COC)[C@H](O)[C@H](O)[C@H]1O)[C@H](O)[C@H](O)CCCCCCCCCCCCCC | Active |  | Activity (Mus musculus [3]): Active |
| CCCCCCCCCCCCCC[C@@H](O)[C@@H](O)[C@H](CO[C@H]1O[C@H](CO)[C@H](O)[C@H](O)[C@H]1O)NC(=O)CCCCCc1ccccc1 | inactive |  |  |
| CCCCCCCCCCCCCCCCCCCCCCCCC(F)(F)C(=O)N[C@@H](CO[C@H]1O[C@H](CO)[C@H](O)[C@H](O)[C@H]1O)[C@H](O)[C@H](O)CCCCCCCCCCCCCC |  |  | Activity (Mus musculus [4]): 100%; Activity (Mus musculus [5]): 50% |
| CCCCCCCCCCCCCC[C@@H](O)[C@@H](O)[C@H](CO[C@H]1O[C@H](CO)[C@H](O)[C@H](O)[C@H]1O)NC(=O)NCCCCCc1ccccc1 | inactive | inactive |  |
| CCCCCCCCCCCCCCCCCC(=O)N[C@@H](CO[C@H]1O[C@H](CO)[C@H](O)[C@H](O)[C@H]1O)[C@H](O)[C@H](O)CCCCCCCCCCCCCC |  |  | Activity (Mus musculus [6]): 10%; Activity (Mus musculus [7]): 40% |
| CCCCCCCCCCCCCCCCCCCCCCCCCC(=O)N[C@@H](CS[C@H]1O[C@H](CO)[C@H](O)[C@H](O)[C@H]1O)[C@H](O)[C@H](O)CCCCCCCCCCCCCC | inactive |  |  |
| CCCCCCCCCCCCCCCCCCCCCCCCNC(=O)N[C@@H](CO[C@H]1O[C@H](CO)[C@H](O)[C@H](O)[C@H]1O)[C@H](O)[C@H](O)CCCCCCCCCCCCCC | Active |  | Activity (Mus musculus [3]): Active |
| CCCCCCCCCCCCCCCCCCCCCCCCCC(=O)N[C@@H](CO[C@H]1C[C@H](CO)[C@H](O)[C@H](O)[C@H]1O)[C@H](O)[C@H](O)CCCCCCCCCCCCCC | Active |  |  |
| CCCCCCCCCCCCCCCCCCCCCCCCCC(=O)N[C@@H](CC[C@H]1O[C@H](CO)[C@H](O)[C@H](O)[C@H]1O)[C@H](O)[C@H](O)CCCCCCCCCCCCCC | Active |  |  |
| CCCCCCCCCCCCCCCCCCCCCCCCCC(=O)N[C@@H](CO[C@H]1O[C@H](CO)[C@H](O)[C@H](O)[C@H]1O)[C@H](O)[C@H](O)CCCCCCCCCCCCCC |  | Active |  |
| CCCCCCCCCCCCCCCCNC(=O)N[C@@H](CO[C@H]1O[C@H](CO)[C@H](O)[C@H](O)[C@H]1O)[C@H](O)[C@H](O)CCCCCCCCCCCCCC | Active | Active |  |
